Broadly, the Km is the substrate concentration at which the rate is half of its maximum.

This passage reports Km results from ChEMBL document CHEMBL1124735, “Dehydrogenase binding by tiazofurin anabolites” (J Med Chem, 1990).

Compound in the series: NC(=O)c1ccc[n+]([C@@H]2O[C@H](COP(=O)([O-])OP(=O)(O)OC[C@H]3O[C@@H](n4cnc5c(N)ncnc54)[C@H](O)[C@@H]3O)[C@@H](O)[C@H]2O)c1
The series is described as follows: In vitro inhibitory activity against pig heart cytoplasmic malate dehydrogenase (MDH),. Summed up: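 Pig heart enzymes (cytoplasmic MDH or LDH, from ammonium sulfate suspension) assayed in 0.05 M Tris HCl pH 9.0, with NAD as substrate; rates from NADH appearance by A340 (ε 6.22 mM⁻¹cm⁻¹) or fluorescence calibrated against NADH standards. Run at least in duplicate; kinetic constants from Lineweaver-Burk plots by linear regression.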

B1: Malate dehydrogenase, cytoplasmic (Sus scrofa), P11708 (protein)
chain: MSEPIRVLVTGAAGQIAYSLLYSIGNGSVFGKDQPIILVLLDITPMMGVLDGVLMELQDCALPLLKDVIATDKEEIAFKDLDVAILVGSMPRRDGMERKDLLKANVKIFKCQGAALDKYAKKSVKVIVVGNPANTNCLTASKSAPSIPKENFSCLTRLDHNRAKAQIALKLGVTSDDVKNVIIWGNHSSTQYPDVNHAKVKLQAKEVGVYEAVKDDSWLKGEFITTVQQRGAAVIKARKLSSAMSAAKAICDHVRDIWFGTPEGEFVSMGIISDGNSYGVPDDLLYSFPVTIKDKTWKIVEGLPINDFSREKMDLTAKELAEEKETAFEFLSSA
For B1, the Km worked out at 33.9 µM.
